# Activity calls are given as the source filed them. The rule behind the calls is not given here.
# How the values were obtained:
# [1] = tested on: PA-1; test: Cytotoxicity against human PA1 cells after 72 hrs by MTT assay; assay type: functional, cell-based; details: PA-1, 72 h
# [2] = tested on: DU-145; test: Cytotoxicity against human DU145 cells after 72 hrs by MTT assay; assay type: functional, cell-based; details: DU-145, 72 h
# [3] = tested on: KB; test: Cytotoxicity against human KB cells after 72 hrs by MTT assay; assay type: functional, cell-based
# [4] = tested on: SW-620; test: Cytotoxicity against human SW620 cells after 72 hrs by MTT assay; assay type: functional, cell-based; details: SW-620, 72 h
# [5] = tested on: HBL-100; test: Cytotoxicity against human HBL100 cells after 72 hrs by MTT assay; assay type: functional, cell-based; details: HBL-100, 72 h
# [6] = tested on: A549; test: Cytotoxicity against human A549 cells after 72 hrs by MTT assay; assay type: functional, cell-based; details: A549, 72 h
# [7] = tested on: MIA PaCa-2; test: Cytotoxicity against human MIAPaCa2 cells after 72 hrs by MTT assay; assay type: functional, cell-based; details: MIA PaCa-2, 72 h
# [8] = tested on: K562; test: Cytotoxicity against human K562 cells after 72 hrs by MTT assay; assay type: functional, cell-based; details: K562, 72 h
# [9] = tested on: ECV-304; test: Cytotoxicity against human ECV304 cells after 72 hrs by MTT assay; assay type: functional, cell-based
# [10] = Cytotoxicity against mouse NIH/3T3 cells after 72 hrs by MTT assay; assay type: cell-based, NIH3T3
# [11] = Antiinflammatory activity in C57BL/6 mouse DC assessed as inhibition of LPS-induced IL1-beta production at 1 ug/ml after 24 hrs by ELISA; assay type: functional
# How it was run: (§1)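 Dendritic cells grown from femoral bone marrow of 8–12-week-old C57BL/6 mice in RPMI-1640 with 10% FBS and 20 ng/ml rmGM-CSF at 37 °C, 5% CO2. Day-6 immature DCs were stimulated with 10 ng/ml LPS plus compound for 24 h. Supernatant cytokine/chemokine measured by ELISA (pg/ml); % change = (B−A)/A×100, versus LPS-stimulated DCs alone.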
# [12] = Antiinflammatory activity in C57BL/6 mouse DC assessed as inhibition of LPS-induced IL1-beta production at 0.1 ug/ml after 24 hrs by ELISA; assay type: functional; how it was run: as §1
# [13] = Antiinflammatory activity in C57BL/6 mouse DC assessed as inhibition of LPS-induced IL-6 production at 1 ug/ml after 24 hrs by ELISA; assay type: functional; how it was run: as §1
# [14] = Antiinflammatory activity in C57BL/6 mouse DC assessed as inhibition of LPS-induced IL-6 production at 0.1 ug/ml after 24 hrs by ELISA; assay type: functional; how it was run: as §1
# [15] = tested on: PA-1; test: Cytotoxicity against human PA1 cells at 10 uM after 72 hrs by MTT assay; assay type: functional, cell-based
# How it was run: (§2)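 Three-day MTT screen with 5000–10,000 cells/well and 72 h compound exposure at the top screening concentration. After 3 h of MTT uptake, lysis with 10% SDS–0.01 N HCl, then A540 read after 1 h. % cytotoxicity = (1 − X/R1)×100, where X is treated minus blank absorbance and R1 is untreated control absorbance.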
# [16] = tested on: DU-145; test: Cytotoxicity against human DU145 cells at 10 uM after 72 hrs by MTT assay; assay type: functional, cell-based; how it was run: as §2
# [17] = tested on: KB; test: Cytotoxicity against human KB cells at 10 uM after 72 hrs by MTT assay; assay type: functional, cell-based; how it was run: as §2
# [18] = tested on: SW-620; test: Cytotoxicity against human SW620 cells at 10 uM after 72 hrs by MTT assay; assay type: functional, cell-based; how it was run: as §2
# [19] = tested on: HBL-100; test: Cytotoxicity against human HBL100 cells at 10 uM after 72 hrs by MTT assay; assay type: functional, cell-based; how it was run: as §2
# [20] = tested on: A549; test: Cytotoxicity against human A549 cells at 10 uM after 72 hrs by MTT assay; assay type: functional, cell-based; how it was run: as §2
# [21] = tested on: MIA PaCa-2; test: Cytotoxicity against human MIAPaCa2 cells at 10 uM after 72 hrs by MTT assay; assay type: functional, cell-based; how it was run: as §2
# [22] = tested on: K562; test: Cytotoxicity against human K562 cells at 10 uM after 72 hrs by MTT assay; assay type: functional, cell-based; how it was run: as §2
# [23] = tested on: ECV-304; test: Cytotoxicity against human ECV304 cells at 10 uM after 72 hrs by MTT assay; assay type: functional, cell-based; how it was run: as §2
# [24] = Cytotoxicity against mouse NIH/3T3 cells at 10 uM after 72 hrs by MTT assay; assay type: cell-based; details: nih3t3, 72 h; how it was run: as §2
# [25] = Homo sapiens, ECV-304, 72 h, read-out: IC50
# [26] = Mus musculus, NIH3T3, 72 h, read-out: IC50
Structure (SMILES),IC50 [1] [µM],IC50 [2] [µM],IC50 [3] [µM],IC50 [4] [µM],IC50 [5] [µM],IC50 [6] [µM],IC50 [7] [µM],IC50 [8] [µM],"IC50 [9, 25] [µM]","IC50 [10, 26] [µM]",inhibition (INH) [11] [%],inhibition (INH) [12] [%],inhibition (INH) [13] [%],inhibition (INH) [14] [%],IC50 ([10]; nih3t3),also measured
C#CCn1cc(C(=O)NC(CC(=O)Nc2ccccn2)c2ccccc2)c(=O)c2cc(F)c(Cl)nc21 (centres undefined),> 10,2.1,2.3,2.3,> 10,> 10,> 10,> 10,> 10,4.2,109.6,83.4,99.1,75.5,–,–
C#CCn1cc(C(=O)NC(C(=O)NC2CCCCC2)c2ccccc2)c(=O)c2cccnc21 (centres undefined),–,–,–,–,–,–,–,–,–,–,–,–,–,–,–,Activity [15]: inactive; Activity [16]: inactive; Activity [17]: inactive; Activity [18]: inactive; Activity [19]: inactive; Activity [20]: inactive; Activity [21]: inactive; Activity [22]: inactive; Activity [23]: inactive; Activity [24]: Not Active
C#CCn1cc(C(=O)NC(CC(=O)Nc2ccccc2)c2ccccc2)c(=O)c2ccc(Cl)nc21 (centres undefined),0.54,> 10,> 10,2.9,4,> 10,3,7.7,4,4.4,99.4,28.3,75.4,69.5,–,–
C#CCn1cc(C(=O)NC(CC(=O)Nc2ccccn2)c2ccccc2)c(=O)c2ccc(Cl)nc21 (centres undefined),1.7,4.9,5.2,2.9,> 10,> 10,> 10,5.9,> 10,–,82,57.3,82.9,78.2,Not Active,–
C#CCn1cc(C(=O)NC(C(=O)Nc2ccccc2)c2ccccc2)c(=O)c2cc(F)c(Cl)nc21 (centres undefined),0.5,0.6,1.1,1.4,> 10,> 10,> 10,5,9.1,–,97,44.3,99.9,84.4,Not Active,–
C#CCn1cc(C(=O)NC(C(=O)NC2CCCC2)c2ccccc2)c(=O)c2ccc(Cl)nc21 (centres undefined),–,–,–,–,–,–,–,–,–,–,–,–,–,–,–,Activity [15]: inactive; Activity [16]: inactive; Activity [17]: inactive; Activity [18]: inactive; Activity [19]: inactive; Activity [20]: inactive; Activity [21]: inactive; Activity [22]: inactive; Activity [23]: inactive; Activity [24]: Not Active
C#CCn1cc(C(=O)NC(C(=O)NC2CCCCC2)c2ccccc2)c(=O)c2cc(F)c(Cl)nc21 (centres undefined),1.8,> 10,> 10,> 10,> 10,> 10,> 10,> 10,> 10,7.4,–,–,–,–,–,–
C#CCn1cc(C(=O)NC(CC(=O)NC2CCCC2)c2ccccc2)c(=O)c2cc(F)c(Cl)nc21 (centres undefined),0.68,> 10,4.9,2.1,2,6.1,4.4,7.3,5.1,2.4,102,83.4,100,80.1,–,–
C#CCn1cc(C(=O)NC(CC(=O)NC2CCCCC2)c2ccccc2)c(=O)c2cc(F)c(Cl)nc21 (centres undefined),2.3,8.03,> 10,> 10,> 10,> 10,4.9,6.2,9.8,–,–,–,–,–,Not Active,–
C#CCn1cc(C(=O)NC(C(=O)NC2CCCC2)c2ccccc2)c(=O)c2cccnc21 (centres undefined),> 10,> 10,4.5,> 10,> 10,> 10,> 10,> 10,> 10,–,–,–,–,–,Not Active,–
C#CCn1cc(C(=O)NC(CC(=O)NC2CCCC2)c2ccccc2)c(=O)c2ccc(Cl)nc21 (centres undefined),1.1,> 10,> 10,2.7,3.2,9.5,2.4,6.8,7.8,4.4,18.1,82,81.7,79.8,–,–
C#CCn1cc(C(=O)NC(C(=O)NC2CCCC2)c2ccccc2)c(=O)c2cc(F)c(Cl)nc21 (centres undefined),1.8,3.2,3.5,3.4,5.1,> 10,1.7,5.9,3.2,0.4,–,–,–,–,–,–
C#CCn1cc(C(=O)NC(C(=O)NC2CCCCC2)c2ccccc2)c(=O)c2ccc(Cl)nc21 (centres undefined),–,–,–,–,–,–,–,–,–,–,–,–,–,–,–,Activity [15]: inactive; Activity [16]: inactive; Activity [17]: inactive; Activity [18]: inactive; Activity [19]: inactive; Activity [20]: inactive; Activity [21]: inactive; Activity [22]: inactive; Activity [23]: inactive; Activity [24]: Not Active
C#CCn1cc(C(=O)NC(C(=O)Nc2ccccc2)c2ccccc2)c(=O)c2cccnc21 (centres undefined),8.9,8.8,3,> 10,> 10,> 10,> 10,> 10,> 10,–,64.6,39.9,79.3,79.3,Not Active,–
C#CCn1cc(C(=O)NC(CC(=O)NC2CCCCC2)c2ccccc2)c(=O)c2cccnc21 (centres undefined),–,–,–,–,–,–,–,–,–,–,–,–,–,–,–,Activity [15]: inactive; Activity [16]: inactive; Activity [17]: inactive; Activity [18]: inactive; Activity [19]: inactive; Activity [20]: inactive; Activity [21]: inactive; Activity [22]: inactive; Activity [23]: inactive; Activity [24]: Not Active
C#CCn1cc(C(=O)NC(C(=O)Nc2ccccc2)c2ccccc2)c(=O)c2cc(F)c(N3CCCC3)nc21 (centres undefined),–,–,–,–,–,–,–,–,–,–,–,–,–,–,–,Activity [15]: inactive; Activity [16]: inactive; Activity [17]: inactive; Activity [18]: inactive; Activity [19]: inactive; Activity [20]: inactive; Activity [21]: inactive; Activity [22]: inactive; Activity [23]: inactive; Activity [24]: Not Active
COc1cccc2c1C(=O)c1c(O)c3c(c(O)c1C2=O)C[C@@](O)(C(=O)CO)C[C@@H]3O[C@H]1C[C@H](N)[C@H](O)[C@H](C)O1 [DOXORUBICIN],0.63,0.1,–,0.08,0.24,–,0.15,–,–,0.39,–,–,–,–,–,IC50 ([9]; ecv-304): Not Active
C#CCn1cc(C(=O)NC(C(=O)Nc2ccccc2)c2ccccc2)c(=O)c2ccc(Cl)nc21 (centres undefined),> 10,1.7,2.1,2.2,7.8,> 10,9.7,3.3,> 10,–,86.3,82,91.7,76.5,Not Active,–

# Reference: ChEMBL document CHEMBL1153592, “1,8-Naphthyridine-3-carboxamide derivatives with anticancer and anti-inflammatory activity” (Eur J Med Chem, 2009)
